The text below walks through data of PMC11995693 (Journal of medicinal chemistry, 2025).

Data set [1] is described as follows: PAMPA-GIT permeability. It is filed as in vitro ADME. Put shortly: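 Stirred PAMPA sandwich with the acceptor-side filter coated in GIT-0 lipid. Donor held test or reference compound at 10 μM in pH 7.4 buffer with 0.2% DMSO, against pH 7.4 sink buffer. Incubated 4 h at room temperature. Donor and acceptor were sampled and quantified by LC-MS/MS. Effective permeability (Pe, cm/s) was calculated from filter area × 70% porosity, phase volumes, incubation and steady-state time, and donor concentrations, with membrane retention factor.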

Data set [2] relates to Poly(I:C) + IFNγ stimulated NHEK cells. Put plainly: Poly. The data set is classed as cell-based, human. As to conditions: for inhibition of IFNγ-inducible chemokines (CXCL9, CXCL10, CXCL11): 30–100 μM. Summed up:
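Primary human epidermal keratinocytes were seeded and incubated overnight at 37 °C. They were stimulated with Poly(I:C) (50 μg/mL) plus IFNγ (5 ng/mL), with or without test compound at 1, 10, 30 or 100 μM, for 8 h. RNA was isolated, and TaqMan RT-PCR gave fold changes in IL-6, IFNβ, IL-1β, CXCL9, CXCL10 and CXCL11 expression.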

Data set [3] is described as follows: Chemical stability in pH buffers. It is filed as physicochemical.
A short description of data set [4]: Oral pharmacokinetics in mice. The data set is classed as in vivo, C57BL6 mice. The following applies: 100 mg/kg equivalent.
Data set [5] deals with NHEKs. Put plainly: Screening of TLR3 and IL-6 mRNA expression in NHEKs. The data set is classed as cell-based, human.
The subject of data set [6] is C57BL/6 mice. As to conditions: cited from earlier work; for hair growth: topical application.
Data set [7] can be described thus: Preliminary toxicity profile of P13, systemic administration. The data set is classed as in vivo. As to conditions: two doses, systemic administration (Figure S2, Table S1).

Entries after “also recorded” stand apart in the source; their conditions may differ. Read-outs that look alike come from different tables or passages of the source. Some results are limits rather than exact numbers.

With `C=C(CC(=O)OCCCOCCCCCCCCCCCCCCCC)C(=O)O` [Compound P7, 4-(3-(Hexadecyloxy)-propoxy)-2-methylene-4-oxobutanoic Acid], the “permeation index (Pe)” value in data set [1] amounted to 3.21 ×10⁻⁶ cm/s.

On to `C=C(CC(=O)OCOC(=O)OC(C)C)C(=O)OC` [Compound P9, 4-(((Isopropoxycarbonyl)oxy)methyl) 1-Methyl 2-Methylenesuccinate], for which, in data set [2] (100 μM), the “effect on IL-1β, in words” value is reported as “showed effects at 100 μM”.

On to `C=C(CC(=O)OCOC(=O)OC(C)C)C(=O)O` [Compound P5, 4-(((Isopropoxycarbonyl)oxy)methoxy)-2-methylene-4-oxobutanoic Acid], for which the “chemical stability at pH 7.4, in words” value in data set [3] is on record as “complete instability”.

Take `C=C(CC(=O)OC)C(=O)OCOC(=O)OC(C)C` [Compound P13, 1-(((Isopropoxycarbonyl)oxy)methyl) 4-Methyl 2-Methylenesuccinate]: in data set [2] (1–100 μM, 8 h), the “inhibition of IL-6, in words” value is given as “significant, dose-dependent inhibition”. Moreover, the “inhibition of IFNγ-inducible chemokines (CXCL9, CXCL10, CXCL11)” value in data set [2] (8 h) is on record as “over 50%”. Besides, the “intact prodrug in plasma” value in data set [4] was “undetectable”. For the same compound, in data set [5] (Figure S1), the “inhibition of mRNA expression of TLR3 and IL-6” value was greater than 90%. In addition, in data set [6] (topical administration), the skin concentrations result was “considerable skin concentrations”. Moreover, the hair growth entry is “significantly promoted hair growth” in data set [6] and “significant increase in hair growth” in data set [6] (listed as SCD-153). In addition, in data set [7], the “hematological changes and weight loss” value was “No hematological changes or weight loss”.

For the compound `C=C(CC(=O)OCOC(=O)OC(C)C)C(=O)OCOC(=O)OC(C)C` [Compound P2, Bis(((isopropoxycarbonyl)oxy)methyl) 2-Methylenesuccinate], in data set [2] (1–100 μM, 8 h), the “inhibition of IFNβ, in words” value is “dose dependent inhibition” and the “inhibition of IL-6, in words” value is “significant, dose-dependent inhibition”. The “inhibition of IFNγ-inducible chemokines (CXCL9, CXCL10, CXCL11)” value in data set [2] (8 h) is on record as “over 50%”. Moreover, the “intact prodrug in plasma” value in data set [4] is reported as “not detectable”. Also, the “inhibition of mRNA expression of TLR3 and IL-6” value in data set [5] (Figure S1) was greater than 90%.

Turning to `C=C(CC(=O)OCOC(=O)C(C)(C)C)C(=O)O` [Compound P4, 2-Methylene-4-oxo-4-((pivaloyloxy)methoxy)butanoic Acid], the “chemical stability at pH 7.4, in words” value in data set [3] is “complete instability”.

In the case of `C=C(CC(=O)OCc1oc(=O)oc1C)C(=O)O` [Compound P6, 4-((5-Methyl-2-oxo-1,3-dioxol-4-yl)methoxy)-2-methylene-4-oxobutanoic Acid], in data set [3], the “chemical stability at pH 7.4, in words” value is “complete instability”.

Take `C=C(CC(=O)OC)C(=O)O` [Compound 4-MI, 4-methyl itaconate]: the “effect on TLR3 and IL-6 mRNA / cytokine production, in words” value in data set [5] (Figure S1) was “neither 4-MI nor 1A affected the mRNA expression; also recorded: failed to inhibit cytokine production”. Moreover, in data set [1], the “permeability in PAMPA, in words” value is given as “poor permeability”. Also, in data set [6] (compared at equimolar doses), the “efficacy in vivo in the alopecia areata model” value is “ineffective”.

As for `C=C(CC(=O)O)C(=O)O` [IA, Itaconic acid], the “effect on TLR3 and IL-6 mRNA / cytokine production, in words” value in data set [5] (Figure S1) is listed as “failed to inhibit cytokine production”; in data set [5] (Figure S1, listed as 1A) it was “neither 4-MI nor 1A affected the mRNA expression”. The “permeability in PAMPA, in words” value in data set [1] is given as “poor permeability”.
